Assay results reported in ChEMBL document CHEMBL2176997, “Salicylanilide inhibitors of Toxoplasma gondii” (J Med Chem, 2012).
≈ marks a conversion by molar mass, not a printed value. Calls of active or inactive are those of the source. The calls are words filed in the database; no cut-off is given here.

Columns and labels:
Toxoplasma gondii [1] = experiment: Antiapicomplexan activity against Toxoplasma gondii RH tachyzoites infected in HFF cells assessed as [3H]-uracil incorporation after 24 hrs by scintillation luminescence counter; type: functional
How it was run: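 Confluent HFF monolayers in IMDM-C (10% FBS) infected with 3,500 needle-released tachyzoites per well. Compounds from 10 mM DMSO stocks, diluted in medium (final DMSO ≤0.1%), were added 1 h after infection, with 0.1% DMSO as vehicle control. [3H]-uracil (25 µL of 0.1 mCi/mL) was added 24 h before harvest onto glass-fibre filters and counted by scintillation. Cultures were kept at 33°C or 37°C, 5% CO2.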

Toxoplasma gondii [2] = experiment: Antiapicomplexan activity against Toxoplasma gondii THdhxgTRP tachyzoites harboring insertional mutation assessed as growth inhibition after 6 weeks; type: functional, organism-based
Toxoplasma gondii [3] = experiment: Parasitostatic activity against Toxoplasma gondii RH tachyzoites expressing yellow fluorescent protein infected in HFF cells at 1 uM administered for 4 days followed by compound wash out measured on day 11 relative to untreated control; type: functional, organism-based
How it was run: (§1)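 RH-YFP tachyzoites grown in HFF cells were exposed to 1 µM compound under set schedules: 4 days of treatment then removal, or 10 days of treatment then removal. Parasite burden was followed over time as YFP fluorescence (excitation 514 nm, emission 540 nm, bottom read) and compared with untreated infected controls.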

Toxoplasma gondii [4] = experiment: Antiapicomplexan activity against Toxoplasma gondii RH tachyzoites expressing yellow fluorescent protein infected in HFF cells assessed as parasite growth inhibition at 1 uM administered for 25 days followed by compound wash out; type: functional, organism-based
HFF = experiment: Cytotoxicity against HFF cells assessed as survival by WST1 assay; type: cell-based; details: human
How it was run: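 Confluent HFF cells were treated with compounds at the concentrations used in the challenge assays. On the final day WST-1 reagent was added, followed by 1 h incubation in the dark at 37°C and absorbance reading at 420 nm.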

Plasmodium falciparum [5] = experiment: Antiapicomplexan activity against chloroquine-sensitive Plasmodium falciparum D6 assessed as growth inhibition after 72 hrs by MSF assay; type: functional, organism-based; details: D6, 72 h
How it was run: (§2)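 P. falciparum D6 or TM91-C235, late-ring/early-trophozoite stage, cultured at 0.3% parasitemia and 2% hematocrit on predosed plates. Twelve two-fold dilutions spanned 0.5–10000 ng/ml final, in quadruplicate, with chloroquine control. Incubation 72 h at 37°C under 5% CO2/5% O2/90% N2. Lysis buffer with SYBR Green I (10x final) was added, then 24 h dark at room temperature. IC50 from fluorescence by sigmoidal variable-slope regression.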

Plasmodium falciparum [6] = experiment: Selectivity ratio of IC50 for chloroquine-resistant Plasmodium falciparum TM91-C235 to IC50 for chloroquine-sensitive Plasmodium falciparum D6; type: functional
Plasmodium falciparum [7] = experiment: Antiapicomplexan activity against chloroquine-resistant Plasmodium falciparum TM91-C235 assessed as growth inhibition after 72 hrs by MSF assay; type: functional, organism-based; details: TM91-C235, 72 h; how it was run: as §2
Toxoplasma gondii [8] = experiment: Parasitostatic activity against Toxoplasma gondii RH tachyzoites expressing yellow fluorescent protein infected in HFF cells at 1 uM administered for 10 days followed by compound wash out measured on day 17; type: functional, organism-based; how it was run: as §1
Toxoplasma gondii [9] = experiment: Antiapicomplexan activity against Toxoplasma gondii RH tachyzoites expressing yellow fluorescent protein infected in HFF cells after 72 hrs by fluorescence assay; type: functional, organism-based
How it was run: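 Confluent HFF monolayers in IMDM-C (10% FBS) infected with 3,500 RH-YFP tachyzoites per well. Compounds were added 1 h later from 10 mM DMSO stocks, final DMSO ≤0.1%. Pyrimethamine/sulfadiazine and 0.1% DMSO served as controls. After 72 h YFP fluorescence was read (ex 514, em 540 nm, bottom optics), giving MIC50/MIC90 ranges. Plates held at 33°C or 37°C, 5% CO2.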

Toxoplasma gondii [10] = experiment: Antiapicomplexan activity against Toxoplasma gondii TgGoatUS4 oocysts infected in HLA B07 transgenic mouse assessed as increase in survival at 25 to 100 mg/kg, po; type: functional, organism-based
How it was run: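 Female B7 mice (~25 g), 5 per group, given 100 ME49 or TgGoatUS4 oocysts by oral gavage, plus 100 mg/kg (2.5 mg/mL) or 25 mg/kg ([…]) of test compound as 1.0 mL oral-gavage suspension. Vehicle DMSO 1.0%/PEG 400 5.0%/0.5% CMC 94.0%. Infected untreated and drug-only groups included. Mice observed daily and day of death recorded. Impression smears examined for tachyzoites.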

Mus musculus = experiment: Toxicity in HLA B07 transgenic mouse assessed as survival at 25 to 100 mg/kg, po administered for 9 days measured after day 10; type: organism-based; set-up: dose 25-100 mg/kg, route oral; details: in vivo, 216 h

SMILES	MIC50 (Toxoplasma gondii [1]) [µM]	MIC90 (Toxoplasma gondii [1]) [µM]	also measured
O=C(Nc1cccc(Cc2ccccc2)c1)c1cc(Cl)ccc1O	0.75 (≈ 0.253 µg/mL)	0.75 (≈ 0.253 µg/mL)	–
COc1c(C)c2c(c(O)c1C/C=C(\C)CCC(=O)O)C(=O)OC2	–	–	growth inhibition (GI) (Toxoplasma gondii [2]): Active
CCOc1cccc(NC(=O)c2cc(F)ccc2O)c1	> 1	> 1	–
Nc1ccc(NC(=O)c2cc(Cl)ccc2O)c(Cl)c1	> 1	> 1	–
O=C(Nc1cc(F)cc(F)c1)c1cc(Cl)ccc1O	> 1	> 1	–
O=C(Nc1ccc([N+](=O)[O-])cc1Cl)c1cc(Cl)ccc1OC(=O)N1CCOCC1	> 1	> 1	–
COc1ccc(NC(=O)c2cc(Cl)ccc2O)c(OC)c1OC	> 1	> 1	–
N#Cc1cccc(NC(=O)c2cc(Cl)ccc2O)c1	> 1	> 1	–
O=C(Nc1cc(Cl)cc(Cl)c1)c1cc(Cl)ccc1O	0.25 (≈ 0.0791 µg/mL)	0.25 (≈ 0.0791 µg/mL)	–
COc1ccc(C)c(NC(=O)c2cc(Cl)ccc2O)c1	> 1	> 1	–
O=C(Nc1cccc(C(F)(F)F)c1)c1cc(Cl)ccc1O	0.25 (≈ 0.0789 µg/mL)	0.25 (≈ 0.0789 µg/mL)	–
O=C(Nc1ccc([N+](=O)[O-])cc1Cl)c1ccccc1O	> 1	> 1	–
COc1ccc(F)cc1C(=O)Nc1ccc([N+](=O)[O-])cc1Cl	> 1	> 1	–
O=c1[nH]c(=O)c2nc[nH]c2[nH]1	–	–	growth inhibition (GI) (Toxoplasma gondii [2]): Active
CC(C)(C)c1cccc(NC(=O)c2cc(Cl)ccc2O)c1	0.008 (≈ 0.00243 µg/mL)	0.016 (≈ 0.00486 µg/mL)	Activity (Toxoplasma gondii [3]): inactive; growth inhibition (GI) (Toxoplasma gondii [4]): Active; Activity (HFF): > 1000 nM; IC50 (Plasmodium falciparum [5]): 3100 nM; Ratio IC50 (Plasmodium falciparum [6]): 2; IC50 (Plasmodium falciparum [7]): > 6500 nM; growth inhibition (GI) (Toxoplasma gondii [2]): Active; Activity (Toxoplasma gondii [8]): inactive; IC50 (Toxoplasma gondii [9]): 8 nM; IC90 (Toxoplasma gondii [9]): 16 nM
C=Cc1cccc(NC(=O)c2cc(Cl)ccc2O)c1	0.25 (≈ 0.0684 µg/mL)	0.75 (≈ 0.205 µg/mL)	–
CN(CC(=O)NN)C(=O)Oc1ccc(Cl)cc1C(=O)Nc1cc(C(F)(F)F)cc(C(F)(F)F)c1.Cl	0.125	0.125	Activity (HFF): > 1000 nM; Activity (Toxoplasma gondii [10]): Active; Activity (Mus musculus): Non-toxic; growth inhibition (GI) (Toxoplasma gondii [2]): Active; IC50 (Toxoplasma gondii [9]): 125 nM; IC90 (Toxoplasma gondii [9]): 125 nM
N#Cc1ccc(Cl)c(NC(=O)c2cc(Cl)ccc2O)c1	0.5 (≈ 0.154 µg/mL)	0.75 (≈ 0.23 µg/mL)	–
Cc1cccc(NC(=O)c2cc(Cl)ccc2O)c1	> 1	> 1	–
CCOc1cccc(NC(=O)c2cc(Cl)ccc2O)c1	> 1	> 1	–
